Tested on: MDA-MB-231 cells
Test: Dox intracellular localization by confocal microscopy
Format: cell-based, human
Settings: free Dox 7.5 µM, NF-Dox 50 µM (7.5 µM of Dox), 1 h, 37 °C
Method in brief: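 MDA-MB-231 cells were seeded on coverslips at 5×10^4 cells/well and grown 24 h. They were exposed 1 h at 37 °C, washed twice in PBS, fixed 10 min in ice-cold 4% PFA, and mounted in DAPI-containing antifade. Intrinsic Dox fluorescence (RFP channel) and DAPI nuclei were imaged with a 63× oil objective. Images represent three separate experiments.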

COc1cccc2c1C(=O)c1c(O)c3c(c(O)c1C2=O)C[C@@](O)(C(=O)CO)C[C@@H]3O[C@H]1C[C@H](N)[C@H](O)[C@H](C)O1 [Dox, Doxorubicin]
Dox cellular uptake and localization (confocal, red fluorescence): not significant

Reference: PMC11193445 (International Journal of Nanomedicine, 2024)
